The values that follow come from the EternaBench riboswitch data.

For orientation: apparent Kd means a dissociation constant that holds for the conditions of the assay.

This series concerns MS2 coat protein. Nature of the series: apparent Kd, MS2 coat protein; higher = weaker binding; RNA-MaP array; FMN 200 µM where present. The procedure, abridged:
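Designs on Illumina sequencing-chip clusters, transcribed by stalled E. coli RNA polymerase, were exposed to SNAP-549-labelled MS2 coat protein in doubling steps from 0.7 or 1.5 nM up to 3 µM, without and then with constant ligand. The buffer held 100 mM Tris-HCl pH 7.5, 80 mM KCl, 4 mM MgCl2, BSA, DTT, yeast tRNA and Tween-20. Apparent Kd values are medians of filtered per-cluster binding-curve fits to green signal normalised to red-channel RNA signal and control-cluster median Fmax.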

Where [1] appears, read: designed as: OFF switch for flavin mononucleotide, no ligand.
[2] abbreviates: ligand present: flavin mononucleotide, designed as: OFF switch for flavin mononucleotide.
[3] abbreviates: designed as: ON switch for flavin mononucleotide, no ligand.
The mark [4] stands for this setting: ligand present: flavin mononucleotide, designed as: ON switch for flavin mononucleotide.

In the case of “GCGUCAGAAUUAAUUGUGACAUACAGAAGGCAAAAGUUAUGUUCAGACAUGAGGAUCACCCAUGUUGAGGAUAUGUAGAGAAUC”, the “apparent Kd” value is, setting by setting: under setting [1], 8.27 nM; under setting [2], 7.1 nM.
On to “UAUAAACAUGAGGAUCACCCAUGUAAUAAUAUGGGAGGAUAUCAGAUUUAAUUUAAUUUAUGAGAAGGCCUAAUAU”, for which the “apparent Kd” value reads like this: under setting [3], 627 nM; under setting [4], 43.1 nM.
With “UGGUACUAGGGAGGAUAUGGGAAGAUACAUGAGGAUCACCCAUGUUUAAGAAUGCAGAGAGGCAACUAGAAGGCCCUAGUACCU”, the “apparent Kd” value reads like this: under setting [3], 324 nM; under setting [4], 18.7 nM.
As to “GUAGCAUUGAGAGGAUAUCCAUACCGGAAACGGACAUGAGGAUCACCCAUGUGGCGAAAGCCGUGGGAGAAGGCUCUAUGCUAC”, the “apparent Kd” value is, setting by setting: under setting [3], 8.39 nM; under setting [4], 4.32 nM.
“CUGAUGUGAGGAUAUGUGAUCUGCCUUCUAUGUAGAUGAUCACAGAAGGCACAUGAGGAUCACCCAUGUAGAUC”: the “apparent Kd” value was found to be 85.9 nM under setting [1] and 94.3 nM under setting [2].
Turning to “UUUCGUCUCGAGAAGGUCUAUCGACAUGAGGAUCACCCAUGUUGCCAUGGAAGGAUAUCGAAGGCAGCACGGGAAAUAGUCCGG”, the “apparent Kd” value is, setting by setting: under setting [3], 78.3 nM; under setting [4], 14 nM.
Consider “AUCAUGUAAGGAUAUCUUACAUGUAUCGAAAGAUACAGUUAAGAGAAGGUACAUGAGGAUCACCCAUGUAUAAC”, for which the “apparent Kd” value by setting is: under setting [1], 29 nM; under setting [2], 45.5 nM.
Consider “AGUGUGUGGCAGGAUAUUCCGGUCGUUGGUCGGGAAGAAGGGUCUACAUGAGGAUCACCCAUGUGACCGGUUGA”, for which the “apparent Kd” value under setting [1] was 25.6 nM and the “apparent Kd” value under setting [2] came out at 25.6 nM.
Turning to “AGAUCACAAAUUUGGGAUAGUAGUACAGAAGGCACGGAAGUACAUGAGGAUCACCCAUGUGUGGGUGAGGAUAUGUACUCACUA”, the “apparent Kd” value under setting [3] was 217 nM and the “apparent Kd” value under setting [4] came to 14 nM.
Take “GUAUGCAAGUAGAAGGACGGAUAUUUUGAAAACGUAGGAUAUACAGAAUCAUAUCCACAUGGAUACAUGAGGAUCACCCAUGUA”: the “apparent Kd” value came to 12 nM under setting [1] and 11.8 nM under setting [2].
For “GGGCAAAAGUAGAAGGGAUAUACGAAAAGUAUAUCAGGAUAUACAUGAGGAUCACCCAUGUUCUAAAAGUGAUAGUCCUCCCUA”, in that order: 33.3 nM and 262 nM.
Regarding “GUAUUUAGAUAAGGAUAUAAGUCUAUGACAUGAGGAUCACCCAUGUGUGUUUUAGAAGGUAUUUGGGUAAUAUUGUUACAGUAA”, the “apparent Kd” value runs as follows: under setting [3], 29.6 nM; under setting [4], 21.3 nM.
Turning to “AGUGUCAUCGAGAAGGCCUUAAGAACAUGAGGAUCACCCAUGUAACAUGGGAGGAUAUCGAUGAUACAGCUACGUUUCGUAGCA”, the “apparent Kd” value runs as follows: under setting [3], 12.4 nM; under setting [4], 5.21 nM.
Turning to “UAUAUAUAGUAAGGAUAUGUAUUCAUUUUAUAAACAGAAGGUACUGACAUGAGGAUCACCCAUGUUUUAGUGUGGGCAUGUAGA”, the “apparent Kd” value turned out to be 81.5 nM under setting [1] and 132 nM under setting [2].
As to “ACUACAUGAGGAUCACCCAUGUGAAUAAUAAAAGUAACAAGCAGAAGGUGACCUCGUCUCCUGGUCAAGGAUAUGCAAGAAAGA”, the “apparent Kd” value was 267 nM under setting [3] and 33.7 nM under setting [4].
For “GUCAGCUCGUGAGGAUAUACAUGUGCUGGAAACAGCACUAAAGUUUUCACAUGAGGAUCACCCAUGUAGAAGGCACGAGCUGAU”, the “apparent Kd” value is, setting by setting: under setting [1], 15.8 nM; under setting [2], 35.2 nM.
“UUGCCACAUGAGGAUCACCCAUGUGAGGAUAUGGCCUGUUUGGCGUGUGCUGGCUCUGUCAGAAGGCGCGUGGG”: the “apparent Kd” value was 31.8 nM under setting [1] and 37.5 nM under setting [2].
Regarding “AACAUGGUCCAGAAGGGCUAUUUAUUUAAUUAUUAUUUAGAACAGCAUAGCAGGAUAUGGUUAACAUGAGGAUCACCCAUGUAC”, the “apparent Kd” value under setting [3] came out at 16 nM and the “apparent Kd” value under setting [4] worked out at 11.5 nM.
For “AGCUAUUACGAAGGAUAUUCUGACAUGAGGAUCACCCAUGUCUUCAUGAUUUAUUGUGAUCACAUGAAGAAGGUCGUACUAACA”, in that order: 198 nM and 48.3 nM.
Turning to “UUUUUAUUUGCAGGAUAUUGUAUUUUAUUACUUCAAGAAGGGCAUUACAUGAGGAUCACCCAUGUCUUCCUAUGGUUAACUAGU”, the “apparent Kd” value is, setting by setting: under setting [1], 12.3 nM; under setting [2], 12 nM.
